Columns and labels:
Canis familiaris [1] = species on record: Canis familiaris; assay: In vitro metabolic stability in dog hepatic microsomes (1 mg protein/mL), expressed as the percent remaining after 30 min of incubation at […].; type: functional; details: Canis lupus familiaris, Liver, 37 °C
Outline: (§1)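 Test compound at 10 µM incubated 30 min at 37 °C with dog or human hepatic microsomes (1 mg protein/mL). Read-out is percent of parent remaining. More than 2 determinations.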

Homo sapiens [2] = species on record: Homo sapiens; assay: In vitro metabolic stability in human hepatic microsomes (1 mg protein/mL), expressed as the percent remaining after 30 min of incubation at […].; type: functional; details: Liver, 37 °C; outline: as §1
[3] = molecular target: T1, Muscarinic acetylcholine receptor M3 (Homo sapiens, UniProt P20309); assay: Inhibition of [3H]NMS binding to human muscarinic acetylcholine receptor M3 expressed in CHO cells; type: cell-based
Outline: (§2)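 Competition binding against [3H]-NMS on membranes from CHO cells expressing cloned human m2 or m3 receptors. Affinity is taken from inhibition of specific binding, as the mean of two or more independent assays.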

Canis familiaris [4] = assay: Metacholine provocation test was conducted 4 hr after oral administration (1 mg/kg) in anesthetized dogs. The bronchodilatory activity is expressed as shifts; type: functional, Canis lupus familiaris
[5] = molecular target: T2, Muscarinic acetylcholine receptor M2 (Homo sapiens, UniProt P08172); assay: Inhibition of [3H]NMS binding to human muscarinic acetylcholine receptor M2 expressed in CHO cells; type: cell-based; outline: as §2
T2 sequence (P08172 whole entry): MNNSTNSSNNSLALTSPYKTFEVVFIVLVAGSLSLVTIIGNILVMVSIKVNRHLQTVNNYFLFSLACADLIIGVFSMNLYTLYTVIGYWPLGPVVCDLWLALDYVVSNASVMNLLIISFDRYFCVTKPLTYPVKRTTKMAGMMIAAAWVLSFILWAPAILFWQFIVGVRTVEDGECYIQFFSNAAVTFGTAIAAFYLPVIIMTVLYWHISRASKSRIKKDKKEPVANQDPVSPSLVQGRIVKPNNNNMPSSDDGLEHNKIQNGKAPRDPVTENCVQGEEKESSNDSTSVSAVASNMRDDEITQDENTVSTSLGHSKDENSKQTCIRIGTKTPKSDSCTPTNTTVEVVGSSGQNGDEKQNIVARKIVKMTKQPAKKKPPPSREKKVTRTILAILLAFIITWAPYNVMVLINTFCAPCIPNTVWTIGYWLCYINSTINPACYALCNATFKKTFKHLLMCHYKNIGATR

[6] = molecular target: T1, Muscarinic acetylcholine receptor M3; assay: Ability to inhibit binding of [3H]NMS was determined by receptor binding assay using membranes from chinese hamster ovary (CHO) cells expressing cloned Muscarinic acetylcholine receptor M3; type: cell membranes
Outline: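 Radioligand displacement of [3H]-NMS specific binding on membranes prepared from CHO cells transfected with cloned human m3 receptor. Affinity was derived from inhibition of specific binding. Each value is the mean of two or more independent assays.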

Homo sapiens [7] = species on record: Homo sapiens; assay: In vitro metabolic stability in human hepatic microsomes (1 mg protein/mL) was reported as the percent remaining after 30 min of incubation […]; type: functional; details: Liver; outline: as §1

T1 sequence (P20309 whole entry): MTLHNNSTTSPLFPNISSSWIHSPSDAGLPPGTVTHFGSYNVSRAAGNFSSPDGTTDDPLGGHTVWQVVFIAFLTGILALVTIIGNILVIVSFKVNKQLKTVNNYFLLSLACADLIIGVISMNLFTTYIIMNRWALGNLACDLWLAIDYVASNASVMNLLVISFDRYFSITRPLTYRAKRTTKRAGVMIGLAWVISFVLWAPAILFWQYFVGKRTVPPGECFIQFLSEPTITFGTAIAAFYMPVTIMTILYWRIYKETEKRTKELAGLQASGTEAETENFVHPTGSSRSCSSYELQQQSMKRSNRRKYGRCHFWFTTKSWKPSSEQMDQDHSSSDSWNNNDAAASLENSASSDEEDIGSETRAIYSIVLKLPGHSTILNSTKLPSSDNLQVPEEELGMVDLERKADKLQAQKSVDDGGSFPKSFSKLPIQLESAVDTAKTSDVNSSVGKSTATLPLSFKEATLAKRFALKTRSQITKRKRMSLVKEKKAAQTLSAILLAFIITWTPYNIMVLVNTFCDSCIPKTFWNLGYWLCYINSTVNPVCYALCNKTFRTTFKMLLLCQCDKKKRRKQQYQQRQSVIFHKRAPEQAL

| SMILES | Metabolic stability (Canis familiaris [1]) | Metabolic stability (Homo sapiens [2]) | Ki [3] | Activity (Canis familiaris [4]) | Ki [5] | Ki [6] | Metabolic stability (Homo sapiens [7]) |
| --- | --- | --- | --- | --- | --- | --- | --- |
| CC(C)=CCCN1CCC(NC(=O)[C@](O)(c2ccccc2)[C@H]2CC[C@H](O)C2)CC1 | 75% | 76% | 18 nM | 2.9 | 2300 nM |  |  |
| Cc1cccc(CN2CCC(NC(=O)[C@](O)(c3ccccc3)[C@@H]3CCC(F)(F)C3)CC2)n1 | 24% | 52% |  |  |  |  |  |
| O=C(NC1CCN(CC2CCCCC2)CC1)[C@](O)(c1ccccc1)[C@@H]1CCC(F)(F)C1 | 70% | 86% | 18 nM | 2.3 | 21000 nM |  |  |
| O=C(NC1CCN(Cc2ccsc2)CC1)C(O)(c1ccccc1)C1CCCC1 (centres undefined) |  |  | 3.6 nM |  | 79 nM |  |  |
| O=C(NC1CCN(Cc2ccccc2)CC1)C(O)(c1ccccc1)C1CCCC1 (centres undefined) |  |  |  |  | 30 nM |  |  |
| CC(C)=CCCN1CCC(NC(=O)[C@](O)(c2ccccc2)[C@@H]2CCC(F)(F)C2)CC1 | 70% | 68% | 6.2 nM | 4.2 | 2000 nM |  |  |
| Nc1ccc(CN2CCC(NC(=O)[C@](O)(c3ccccc3)[C@@H]3CCC(F)(F)C3)CC2)cc1 | 89% | 88% | 7.8 nM | 43 | 220 nM |  |  |
| Cc1cccc(CN2CCC(NC(=O)C(O)(c3ccccc3)C3CCCC3)CC2)n1 (centres undefined) |  |  | 11 nM |  | 2400 nM |  |  |
| O=C(NC1CCN(Cc2ccccc2)CC1)[C@](O)(c1ccccc1)[C@@H]1CCC(F)(F)C1 | 45% | 47% | 3.8 nM |  | 260 nM |  |  |
| Nc1ccc(CN2CCC(NC(=O)[C@](O)(c3ccccc3)[C@@H]3CCC(F)(F)C3)CC2)nc1 |  |  | 15 nM |  | 930 nM |  |  |
| Cc1cc(CN2CCC(NC(=O)C(O)(c3ccccc3)C3CCCC3)CC2)cs1 (centres undefined) |  |  | 3.5 nM |  | 24 nM |  |  |
| Cc1ccc(CN2CCC(NC(=O)C(O)(c3ccccc3)C3CCCC3)CC2)cc1 (centres undefined) |  |  | 6.4 nM |  | 22 nM |  |  |
| Nc1ccc(CN2CCC(NC(=O)[C@](O)(c3ccccc3)[C@@H]3CCC(F)(F)C3)CC2)cc1F | 78% | 78% | 6.1 nM |  | 310 nM |  |  |
| O=C(NC1CCN(Cc2ccccn2)CC1)[C@](O)(c1ccccc1)[C@@H]1CCC(F)(F)C1 | 45% | 60% | 13 nM |  | 2400 nM |  |  |
| O=C(NC1CCN(CC2CCCCC2)CC1)C(O)(c1ccccc1)C1CCCC1 (centres undefined) |  |  | 17 nM |  | 3300 nM |  |  |
| O=C(NC1CCN(Cc2cccc(CO)c2)CC1)[C@](O)(c1ccccc1)[C@@H]1CCC(F)(F)C1 | 73% | 34% |  | 3.1 | 6900 nM |  |  |
| O=C(NC1CCN(Cc2ccncc2)CC1)C(O)(c1ccccc1)C1CCCC1 (centres undefined) |  |  | 190 nM |  | 6400 nM |  |  |
| O=C(NC1CCN(Cc2cccnc2)CC1)C(O)(c1ccccc1)C1CCCC1 (centres undefined) |  |  | 100 nM |  | 4600 nM |  |  |
| NCc1cccc(CN2CCC(NC(=O)[C@](O)(c3ccccc3)[C@@H]3CCC(F)(F)C3)CC2)c1 | 77% | 80% | 21 nM |  | 3400 nM |  |  |
| COc1cccc(CN2CCC(NC(=O)C(O)(c3ccccc3)C3CCCC3)CC2)c1 (centres undefined) |  |  | 5.9 nM |  | 270 nM |  |  |

| SMILES | Metabolic stability (Canis familiaris [1]) | Metabolic stability (Homo sapiens [2]) | Ki [3] | Activity (Canis familiaris [4]) | Ki [5] | Ki [6] | Metabolic stability (Homo sapiens [7]) |
| --- | --- | --- | --- | --- | --- | --- | --- |
| Nc1cccc(CN2CCC(NC(=O)[C@](O)(c3ccccc3)[C@@H]3CCC(F)(F)C3)CC2)c1 | 88% | 90% | 6.9 nM |  | 330 nM |  |  |
| Cc1cccc(CN2CCC(NC(=O)C(O)(c3ccccc3)C3CCCC3)CC2)c1 (centres undefined) |  |  | 2.3 nM |  | 70 nM |  |  |
| Cc1cccc(CN2CCC(NC(=O)[C@](O)(c3ccccc3)[C@@H]3CCC(F)(F)C3)CC2)c1 | 32% | 55% |  | 25 | 310 nM | 2 nM |  |
| O=C(NC1CCN(CC2CCCCCC2)CC1)C(O)(c1ccccc1)C1CCCC1 (centres undefined) |  |  | 12 nM |  | 3100 nM |  |  |
| O=C(NC1CCN(Cc2ccccn2)CC1)C(O)(c1ccccc1)C1CCCC1 (centres undefined) |  |  | 14 nM |  | 320 nM |  |  |
| CC(C)=CCCN1CCC(NC(=O)[C@](O)(c2ccccc2)[C@H]2CCC(F)(F)C2)CC1 | 77% | 75% | 16 nM |  | 1400 nM |  |  |
| CC(C)=CCCN1CCC(NC(=O)[C@](O)(c2ccccc2)[C@H]2CC[C@H](F)C2)CC1 | 60% | 66% | 19 nM |  | 1300 nM |  |  |
| Cc1ccccc1CN1CCC(NC(=O)C(O)(c2ccccc2)C2CCCC2)CC1 (centres undefined) |  |  | 220 nM |  | 37000 nM |  |  |
| O=C(NC1CCN(CC2CCCC2)CC1)C(O)(c1ccccc1)C1CCCC1 (centres undefined) |  |  | 270 nM |  | 14000 nM |  |  |
| CC(C)=CCCN1CCC(NC(=O)[C@](O)(c2ccccc2)[C@H]2CC[C@@H](F)C2)CC1 | 64% | 75% | 11 nM |  | 2300 nM |  |  |
| O=C(NC1CCN(CC2CCCCCC2)CC1)[C@](O)(c1ccccc1)[C@@H]1CCC(F)(F)C1 |  |  |  |  | 17000 nM | 28 nM |  |
| CC(C)=CCCN1CCC(NC(=O)[C@](O)(c2ccccc2)C2CCCC2)CC1 | 31% | 54% |  | 5.2 | 490 nM |  |  |
| O=C(NC1CCN(Cc2cccc(O)c2)CC1)[C@](O)(c1ccccc1)[C@@H]1CCC(F)(F)C1 | 73% | 56% | 5.4 nM |  | 37 nM |  |  |
| O=C(NC1CCN(Cc2ccsc2)CC1)[C@](O)(c1ccccc1)[C@@H]1CCC(F)(F)C1 | 37% | 35% |  |  |  |  |  |
| O=C(NC1CCN(CC2CCCCCCC2)CC1)C(O)(c1ccccc1)C1CCCC1 (centres undefined) |  |  | 93 nM |  | 9400 nM |  |  |
| O=C(NC1CCN(Cc2ccoc2)CC1)C(O)(c1ccccc1)C1CCCC1 (centres undefined) |  |  | 50 nM |  | 1800 nM |  |  |
| Nc1cccc(CN2CCC(NC(=O)[C@](O)(c3ccccc3)[C@@H]3CCC(F)(F)C3)CC2)n1 | 84% | 80% | 2.8 nM | >64 | 530 nM |  |  |
| O=C(NC1CCN(Cc2cccc(F)c2)CC1)[C@](O)(c1ccccc1)[C@@H]1CCC(F)(F)C1 | 23% |  | 3.1 nM |  | 480 nM |  | 52% |
| COc1cccc(CN2CCC(NC(=O)[C@](O)(c3ccccc3)[C@@H]3CCC(F)(F)C3)CC2)c1 | 53% | 46% |  |  |  |  |  |
